Article PMC10784415 (Developmental dynamics : an official publication of the …, 2023)

Assays:
[1] = test system: constitutive FGFR3 signaling; conditions: mouse model of achondroplasia; cited from earlier work
Wistar rats [2] = experiment: Histology and immunohistochemistry of mandibles; assay type: in vivo, rat
[3] = Body weight at time of sacrifice; assay type: in vivo, rat; conditions: female rats, high dose, PND37, vs vehicle and low dose; non-significant
Procedure, shortened: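 Male and female Wistar rats received a daily oral gavage of vehicle (acetate buffer pH 4.68:PEG300, 50:50 v/v) or test compound at 0.1 or 1.0 mg/kg, starting on PND7. Rats were euthanized on PND14 or PND37, and body weight was recorded at sacrifice.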

CYP 3A4 = conditions: liver; cited from earlier work
Wistar rats [4] = experiment: MicroCT analysis of dentoalveolar tissues; assay type: in vivo, rat; conditions: for Rats with aberrant crown and root morphology of mandibular third molars: high dose (1.0 mg/kg) from PND7, PND37
Procedure, shortened: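 Daily oral gavage began at PND7 (vehicle, or test compound at 0.1 or 1.0 mg/kg), and formalin-fixed heads (5 per sex per group) were scanned by microCT at PND14 and PND37. PND37 thresholds were enamel 1500 and dentin/bone 650 mg HA/cm³. Alveolar bone included buccal/lingual, interdental and mesial rise regions. Read-outs were second-molar tissue volumes and densities, first-molar root lengths, and third-molar tissue thickness. Analysis was one-way ANOVA, p<0.05.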

Wistar rats [5] = experiment: MicroCT analysis of craniofacial bones and sutures; assay type: in vivo, rat
Procedure, shortened: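 Wistar rats received daily oral gavage from PND7 (vehicle acetate buffer pH 4.68/PEG300 50:50, or 0.1 or 1.0 mg/kg) and were examined at PND14 and PND37; 5 per sex per group. MicroCT gave bone volume and mineral density of nasal, premaxilla, maxilla, frontal, parietal and interparietal bones, linear skull measurements from set landmarks, and suture patency on 2D/3D images. Analysis was one-way ANOVA.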

[6] = female rats, high dose, PND37, vs vehicle
[7] = male rats, high dose, PND37, vs vehicle
[8] = female rats, high dose, vs vehicle

Rats with root resorption (cathepsin K staining) (Wistar rats [2]; female rats, high dose, PND37 (vehicle 75%)): 25%
Rats with root resorption (cathepsin K staining) (Wistar rats [2]; female rats, low dose, PND37 (vehicle 75%)): 50%
Rats with aberrant crown and root morphology of mandibular third molars (Wistar rats [4]; female rats): 100%
Alveolar bone density (Wistar rats [4]; female rats, high dose, PND14, vs vehicle): decreased alveolar bone density
Pulp density of mandibular second molars (Wistar rats [4]; female rats, high dose, PND37): significant increase
Reduction of mandibular first molar dentin volume (Wistar rats [4]; female rats, high dose, PND37, in comparison to the other groups): 12%
Decrease of first molar lingual root length (Wistar rats [4]; [6]): 9%
Decrease of first molar mesial root length (Wistar rats [4]; [6]): 8%
Decrease of mandibular third molar dentin volume (Wistar rats [4]; [6]): 40%
Decrease of mandibular third molar enamel volume (Wistar rats [4]; [6]): 64%
Decrease of root dentin volume (Wistar rats [4]; [6]): 21%
Alterations in dental tissues (Wistar rats [4]; low dose (0.1 mg/kg)): did not detect any alterations
Rats with aberrant crown and root morphology of mandibular third molars (Wistar rats [4]; male rats): 80%
Decrease of mandibular third molar dentin volume (Wistar rats [4]; [7]): 28%
Decrease of mandibular third molar enamel thickness (Wistar rats [4]; [7]): 33%
Decrease of mandibular third molar enamel volume (Wistar rats [4]; [7]): 61%
Decrease of root dentin volume (Wistar rats [4]; [7]): 16%
Dentin mineral density of second molars (Wistar rats [4]; [7]): significantly higher
Interfrontal suture patency (Wistar rats [5]; female rats, high dose, PND37, vs vehicle and low dose): significantly more patent
Decrease of parietal bone volume (Wistar rats [5]; female rats, high dose, vs low dose): 15%
Decrease of frontal bone volume (Wistar rats [5]; [8]): 12%
Decrease of interparietal bone mineral density (Wistar rats [5]; [8]): 4%
Decrease of interparietal bone volume (Wistar rats [5]; [8]): 18%
Decrease of parietal bone volume (Wistar rats [5]; [8]): 18%
Coronal suture patency (Wistar rats [5]; females and males, low dose and high dose, PND14, vs vehicle): appeared more patent
Interfrontal suture width (Wistar rats [5]; [7]): significantly more patent
Compound: CCN1CCN(c2ccc(Nc3cc(N(C)C(=O)Nc4c(Cl)c(OC)cc(OC)c4Cl)ncn3)cc2)CC1 [infigratinib, 3-(2,6-Dichloro-3,5-dimethoxy-phenyl)-1-{6-[4-(4-ethyl-piperazin-1-yl)-phenylamino]-pyrimidin-4-yl}-1-methyl-urea]
Effect on limb length and calvarial defects [1]: increase limb length and improve calvarial defects
Rats with root resorption (cathepsin K staining) (Wistar rats [2]; male rats, low or high dose, PND37 (vehicle 25%)): no male rats in either low or high dose groups exhibited root resorption
Body weight [3]: trend toward lower body weight
Metabolism (CYP 3A4): metabolized mainly via CYP 3A4
